Measurements reported in ChEMBL document CHEMBL3612034, “Synthesis of bicoumarin thiophosphate derivatives as steroid sulfatase inhibitors” (Eur J Med Chem, 2015).
Activity calls are given as the source filed them. The rule behind the calls is not given here.

Assays:
Steryl-sulfatase [1] = target: T1, Steryl-sulfatase (Homo sapiens, UniProt P08842); assay: Inhibition of human placenta STS using NPS as substrate after 15 mins by microplate reader analysis
T1 sequence (P08842 whole entry): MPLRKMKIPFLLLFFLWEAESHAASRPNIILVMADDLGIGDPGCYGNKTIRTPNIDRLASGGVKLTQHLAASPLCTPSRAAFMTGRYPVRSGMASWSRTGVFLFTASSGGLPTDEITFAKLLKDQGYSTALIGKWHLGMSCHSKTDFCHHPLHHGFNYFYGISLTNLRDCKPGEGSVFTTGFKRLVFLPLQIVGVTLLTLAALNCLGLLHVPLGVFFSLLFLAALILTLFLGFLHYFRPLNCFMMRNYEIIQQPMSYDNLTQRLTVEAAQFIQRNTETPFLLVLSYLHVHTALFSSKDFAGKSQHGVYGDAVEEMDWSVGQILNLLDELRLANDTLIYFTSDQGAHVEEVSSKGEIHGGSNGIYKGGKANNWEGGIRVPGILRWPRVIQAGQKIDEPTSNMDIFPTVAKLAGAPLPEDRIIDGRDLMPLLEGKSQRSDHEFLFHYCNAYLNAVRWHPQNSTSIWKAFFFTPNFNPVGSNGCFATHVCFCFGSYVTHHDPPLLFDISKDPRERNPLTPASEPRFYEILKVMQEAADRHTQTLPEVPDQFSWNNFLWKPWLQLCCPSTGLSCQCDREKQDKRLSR
How it was run: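 Enzyme: STS extracted from human placenta and purified by multi-step chromatography. Each reaction held 20 mM Tris-HCl pH 7.4, 3 mM p-nitrophenyl sulfate (NPS), 5 U enzyme and graded inhibitor concentrations, and ran 15 min at 37 °C. Stopped with 1 M NaOH; released p-nitrophenol read at 405 nm. IC50 fitted from triplicate measurements.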

[2] = target: T2, Steryl-sulfatase (Homo sapiens) (UniProt P08842); assay: Irreversible inhibition of human placenta STS at 100 uM preincubated for 30 mins in standard condition followed by exchange of reaction environment
T2 sequence (whole entry): T1 sequence (P08842 whole entry)
How it was run: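 Purified human placental STS was run under standard assay conditions (Tris-HCl pH 7.4, NPS substrate, 37 °C) with inhibitor present. Restored enzyme activity was then measured the same way, by p-nitrophenol absorbance at 405 nm after an NaOH stop. Basal and restored activities were compared to tell reversible from irreversible inhibition.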

Steryl-sulfatase [3] = target: T1, Steryl-sulfatase; assay: Inhibition of human placenta STS
How it was run: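 Human placental STS purified to homogeneity by multi-step chromatography. Each reaction used 5 U enzyme, 20 mM Tris-HCl pH 7.4, 3 mM p-nitrophenyl sulfate (NPS) and a range of inhibitor concentrations, for 15 min at 37 °C. NaOH stopped the reaction, and released p-nitrophenol was read at 405 nm. IC50 came from the dose-response curve, run in triplicate.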

[4] = target: T2, Steryl-sulfatase (Homo sapiens); assay: Reversible inhibition of human placenta STS at 100 uM preincubated for 30 mins in standard condition followed by exchange of reaction environment
How it was run: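 Reversibility test: the standard placental STS/NPS assay (Tris-HCl pH 7.4, 37 °C) was run with compound at a single fixed concentration. Enzyme activity was then measured again after restoration by the same p-nitrophenol absorbance read-out at 405 nm. Basal and restored activities were compared.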

Steryl-sulfatase [5] = target: T1, Steryl-sulfatase; assay: Inhibition of recombinant human STS transfected in CHO cells using MUS as substrate after 30 mins by fluorescence assay; type: cell-based

Structure (SMILES) | IC50 (Steryl-sulfatase [1]) [µM] | further results
O=c1oc2cc(OP(O)(=S)Oc3ccc4c5c(c(=O)oc4c3)CCC5)ccc2c2c1CCC2 | 26.9 | –
NP(=S)(Oc1ccc2c3c(c(=O)oc2c1)CCC3)Oc1ccc2c3c(c(=O)oc2c1)CCC3 | 74.3 | –
O=c1oc2cc(OP(O)(=S)Oc3ccc4c5c(c(=O)oc4c3)CCCCC5)ccc2c2c1CCCCC2 | 5.51 | –
O=c1oc2cc(OP(=S)(Cl)Oc3ccc4c5c(c(=O)oc4c3)CCCC5)ccc2c2c1CCCC2 | 7.76 | inhibition [2]: Active
NS(=O)(=O)Oc1ccc2c(c1)OC(O)C1=C2CCCCC1 (configuration not stated) | – | IC50 (Steryl-sulfatase [3]): 0.008 µM
O=c1oc2cc(OP(O)(=S)Oc3ccc4c5c(c(=O)oc4c3)CCCC5)ccc2c2c1CCCC2 | 0.86 | inhibition [4]: Active
CC(C)N(C(=O)C1=CC[C@H]2[C@@H]3CCc4cc(OS(N)(=O)=O)ccc4[C@H]3CC[C@]12C)C(C)C | – | IC50 (Steryl-sulfatase [5]): 0.004 µM
COP(=S)(Oc1ccc2c3c(c(=O)oc2c1)CCCCC3)Oc1ccc2c3c(c(=O)oc2c1)CCCCC3 | 6.77 | inhibition [2]: Active
O=c1oc2cc(OP(=S)(Cl)Oc3ccc4c5c(c(=O)oc4c3)CCC5)ccc2c2c1CCC2 | 33.8 | –
NP(=S)(Oc1ccc2c3c(c(=O)oc2c1)CCCC3)Oc1ccc2c3c(c(=O)oc2c1)CCCC3 | 110 | –
COP(=S)(Oc1ccc2c3c(c(=O)oc2c1)CCCC3)Oc1ccc2c3c(c(=O)oc2c1)CCCC3 | 14.8 | –
NP(=S)(Oc1ccc2c3c(c(=O)oc2c1)CCCCC3)Oc1ccc2c3c(c(=O)oc2c1)CCCCC3 | 88.8 | –
COP(=S)(Oc1ccc2c3c(c(=O)oc2c1)CCC3)Oc1ccc2c3c(c(=O)oc2c1)CCC3 | 75 | –
O=c1oc2cc(OP(=S)(Cl)Oc3ccc4c5c(c(=O)oc4c3)CCCCC5)ccc2c2c1CCCCC2 | 7.04 | –
